Experimental findings from ChEMBL document CHEMBL1158956, “Biologically active metabolites from Xenorhabdus spp., Part 2. Benzopyran-1-one derivatives with gastroprotective activity” (1991) are described below.

Values after ≈ are worked out from the molar mass of the structure shown. Active and inactive are the calls of the source. No cut-off for these calls is given here. Where only a bound is given, the exact number is not on record here.

Experiment [1] has as its system Staphylococcus aureus. In words: Antimicrobial activity against Staphylococcus aureus Oxford NCTC 6571. The format is functional. In outline: (§1)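 MIC by blood agar screen: DST agar with 10% defibrinated horse blood; inocula were undiluted overnight broth cultures; plates incubated aerobically overnight at 37°.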
In another experiment the test system is Priestia megaterium. The experiment can be described thus: Antimicrobial activity against Bacillus megaterium NCIB 9376. Type of experiment: functional. In outline: as §1
The subject of the next experiment is Proteus mirabilis. In words: Antimicrobial activity against Proteus mirabilis C977. The format is functional. In outline: as §1
Experiment [2] deals with Staphylococcus aureus. In words: Antimicrobial activity against Staphylococcus aureus V573. The format is functional. In outline: as §1
The subject of experiment [3] is Rattus norvegicus. The experiment can be described thus: Antiulcerogenic activity in stress-induced Wistar rat assessed as protection from ulcer at 10 mg/kg, po. Type of experiment: functional.
The test system of experiment [4] is Rattus norvegicus. In words: Antiulcerogenic activity in stress-induced Wistar rat assessed as protection from ulcer at 25 mg/kg, po. Type of experiment: functional.
The next experiment relates to Salmonella typhimurium. In words: Antimicrobial activity against Salmonella Typhimurium CT10. The format is functional, Salmonella enterica subsp. enterica serovar Typhimurium. Particulars: Salmonella enterica. In outline:
as §1

Experiment [5] concerns Escherichia coli. In words: Antimicrobial activity against Escherichia coli ESS. The format is functional. In outline: as §1
The test system of the next experiment is Corynebacterium xerosis. In words: Antimicrobial activity against Corynebacterium xerosis NCTC 9755. Type of experiment: functional. In outline:
as §1

In the next experiment the test system is Klebsiella aerogenes. In words: Antimicrobial activity against Klebsiella aerogenes A. The format is functional. In outline: as §1
In the next experiment the test system is Micrococcus luteus. In words: Antimicrobial activity against Sarcina lutea ATCC 8740. Type of experiment: functional. In outline: as §1
The next experiment deals with Enterobacter cloacae. The experiment can be described thus: Antimicrobial activity against Enterobacter cloacae N1. The format is functional. In outline:
as §1

A further experiment has as its system Streptococcus sanguinis. The experiment can be described thus: Antimicrobial activity against Streptococcus sanguis ATCC 10556. Type of experiment: functional. In outline: as §1
Another experiment relates to Pseudomonas aeruginosa. The experiment can be described thus: Antimicrobial activity against Pseudomonas aeruginosa 1771P. Type of experiment: functional. In outline: as §1
Experiment [6] deals with Escherichia coli. The experiment can be described thus: Antimicrobial activity against Escherichia coli 10418. Type of experiment: functional. In outline: as §1
The next experiment has as its system Cryptococcus neoformans. The experiment can be described thus: Antimicrobial activity against Cryptococcus neoformans. Type of experiment: functional. In outline:
(§2)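 Microtiter MIC with twofold dilutions in defined (Yeast Nitrogen Base + 1% glucose) and complex (Sabouraud's glucose) broth; compound from DMSO stock, final DMSO <1%; inocula 10^3 and 10^5 cells/ml; incubated 2 days at 37°.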

Another experiment relates to Citrobacter freundii. The experiment can be described thus: Antimicrobial activity against Citrobacter freundii ES. Type of experiment: functional. In outline: as §1
Experiment [7] concerns Escherichia coli. The experiment can be described thus: Antimicrobial activity against Escherichia coli DCO. The format is functional. In outline:
as §1

The test system of the next experiment is Acinetobacter lwoffii. In words: Antimicrobial activity against Acinetobacter lwoffii BRL 2400. The format is functional. In outline: as §1
A further experiment deals with Streptococcus pyogenes. In words: Antimicrobial activity against Streptococcus pyogenes CN10. Type of experiment: functional. In outline: as §1
The subject of the next experiment is Aspergillus fumigatus. In words: Antimicrobial activity against Aspergillus fumigatus at […] after 2 days by tube dilution method. The format is functional, organism-based. In outline: (§3)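 Tube dilution MIC in defined medium (Yeast Nitrogen Base + 1% glucose) and complex medium (Sabouraud's glucose broth); compound dissolved in DMSO, final DMSO <1%; tenfold dilutions 100 to 0.1 μg/ml; inoculum 10^4 spores/ml; 2 days at 37°.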

The subject of experiment [8] is Rattus norvegicus. In words: Antiulcerogenic activity in stress-induced Wistar rat assessed as protection from ulcer at 5 mg/kg, po. The format is functional.
For experiment [9], the system named is Trichophyton mentagrophytes. The experiment can be described thus: Antimicrobial activity against Trichophyton mentagrophytes at 128 ug/ml after 11 days by twofold dilution method. Type of experiment: functional, organism-based.
Another experiment relates to Candida parapsilosis. The experiment can be described thus: Antimicrobial activity against Candida parapsilosis at 128 ug/ml after 2 days by twofold dilution method. Type of experiment: functional, organism-based. In outline:
as §2

In the next experiment the test system is Trichophyton rubrum. The experiment can be described thus: Antimicrobial activity against Trichophyton rubrum at 128 ug/ml after 11 days by twofold dilution method. The format is functional, organism-based.
In the next experiment the test system is Candida albicans. In words: Antimicrobial activity against Candida albicans at 128 ug/ml after 2 days by twofold dilution method. Type of experiment: functional, organism-based. In outline: as §2
The subject of a further experiment is Aspergillus niger. In words: Antimicrobial activity against Aspergillus niger at […] after 2 days by tube dilution method. Type of experiment: functional, organism-based. In outline: as §3

As for `CC(C)CC(NC(=O)C(O)C(O)C(N)CCCNC(=N)N)C1Cc2cccc(O)c2C(=O)O1` (stereo unspecified) [XENOCOUMACIN 1], the MIC in the experiment on Staphylococcus aureus [1] is 10 µg/mL (≈ 21.5 µM); with Priestia megaterium, 2.5 µg/mL (≈ 5.37 µM); in the experiment with Proteus mirabilis, greater than 100 µg/mL; in the experiment on Staphylococcus aureus [2] it was 25 µg/mL (≈ 53.7 µM); in the experiment with Salmonella typhimurium it was greater than 100 µg/mL; against Escherichia coli [5] it was 0.5 µg/mL (≈ 1.07 µM). The MIC in the experiment on Corynebacterium xerosis is 1 µg/mL (≈ 2.15 µM); against Klebsiella aerogenes, greater than 100 µg/mL; in the experiment on Micrococcus luteus, 1 µg/mL (≈ 2.15 µM); against Enterobacter cloacae it was greater than 100 µg/mL; against Streptococcus sanguinis, 10 µg/mL (≈ 21.5 µM); against Pseudomonas aeruginosa, greater than 100 µg/mL. In addition, the minimal inhibitory concentration (MIC) against Escherichia coli [6] was 2.5 µg/mL (≈ 5.37 µM); in the experiment with Cryptococcus neoformans it was 0.125 µg/mL (≈ 0.268 µM); with Citrobacter freundii, greater than 100 µg/mL; with Escherichia coli [7] it was 10 µg/mL (≈ 21.5 µM); in the experiment on Acinetobacter lwoffii it was 2.5 µg/mL (≈ 5.37 µM); against Streptococcus pyogenes, 1 µg/mL (≈ 2.15 µM). Further, the Activity in the experiment on Rattus norvegicus [3] is given as 8%; in the experiment with Rattus norvegicus [4], 74%.
For `CC(C)CC(NC(=O)C(O)C(O)C1CCCN1)C1Cc2cccc(O)c2C(=O)O1` (stereo unspecified) [XENOCOUMACIN 2], the result (in the experiment on Aspergillus fumigatus; in experiment [9]; with Candida parapsilosis; in the experiment with Trichophyton rubrum; in the experiment with Candida albicans; in the experiment on Aspergillus niger) was inactive. For the same molecule, the MIC was 5 µg/mL (≈ 12.3 µM) against Staphylococcus aureus [1]; 5 µg/mL (≈ 12.3 µM) against Priestia megaterium; greater than 100 µg/mL in the experiment on Proteus mirabilis; greater than 100 µg/mL in the experiment with Staphylococcus aureus [2]; greater than 100 µg/mL against Salmonella typhimurium; 2.5 µg/mL (≈ 6.15 µM) against Escherichia coli [5]. Moreover, the MIC in the experiment with Corynebacterium xerosis was 5 µg/mL (≈ 12.3 µM); against Klebsiella aerogenes it was greater than 100 µg/mL; with Micrococcus luteus, 5 µg/mL (≈ 12.3 µM); with Enterobacter cloacae it was greater than 100 µg/mL; in the experiment on Streptococcus sanguinis, 10 µg/mL (≈ 24.6 µM); in the experiment with Pseudomonas aeruginosa it was greater than 100 µg/mL. In addition, the MIC in the experiment on Escherichia coli [6] is 50 µg/mL (≈ 123 µM); against Citrobacter freundii it was greater than 100 µg/mL; in the experiment with Escherichia coli [7], greater than 100 µg/mL; against Acinetobacter lwoffii it was 5 µg/mL (≈ 12.3 µM); against Streptococcus pyogenes it was 5 µg/mL (≈ 12.3 µM). Moreover, the Activity is 61% with Rattus norvegicus [3], 26% with Rattus norvegicus [8] and 70% in the experiment with Rattus norvegicus [4].

For orientation: MIC means the least concentration at which growth counts as inhibited. Low values mean a more susceptible organism, high ones a less susceptible organism.
